Here are results for 26 compounds from ChEMBL document CHEMBL4373640, “Synthesis and antitumor activity of aza-brazilan derivatives containing imidazolium salt pharmacophores” (Medchemcomm, 2019).

Holding throughout (assay type): functional, cell-based
The nature of test [1]: Cytotoxicity against human SMMC-7221 cells assessed as reduction in cell viability after 48 hrs by MTS assay. The settings on record: SMMC-7221, 48 h. In a few lines: (§1)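 Cells (5 × 10^3 per well) were plated 12 h before treatment, then exposed continuously to compound for 48 h. MTS was added, with 1–4 h incubation at 37 °C and OD read at 490 nm. IC50 is the concentration cutting OD by 50% versus untreated cells, taken from dose–response curves. Values are the mean of three independent determinations.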
For orientation: Tetrazolium assays rely on reduction of a dye to a coloured formazan, in cell work by metabolically active cells.

Test [2] has as its system A549. Kind of test: Cytotoxicity against human A549 cells assessed as reduction in cell viability after 48 hrs by MTS assay. The settings on record: A549, 48 h. In a few lines: as §1
Test [3] relates to MCF7. The test is described as follows: Cytotoxicity against human MCF7 cells assessed as reduction in cell viability after 48 hrs by MTS assay. The settings on record: MCF7, 48 h. In short, it runs like this: as §1
Test [4] relates to SW480. Kind of test: Cytotoxicity against human SW480 cells assessed as reduction in cell viability after 48 hrs by MTS assay. The following applies: SW480, 48 h. In short, it runs like this: as §1

Turning to `COc1ccc(C(=O)C[n+]2c(C)n(CCC(=O)N3C[C@@H]4Cc5ccccc5[C@@H]4c4cccc(OC)c43)c3ccccc32)cc1`, the IC50 was found to be 4620 nM in test [1], 10600 nM in test [2], 3120 nM in test [3] and 2650 nM in test [4].

In the case of `COc1cccc2c1N(C(=O)CCn1c(C)[n+](Cc3ccc4ccccc4c3)c3ccccc31)C[C@@H]1Cc3ccccc3[C@H]21`, the IC50 in test [1] is 1450 nM; in test [2] it was 3680 nM; in test [3], 960 nM; in test [4], 770 nM.

For the compound `COc1cc2c(cc1OC)[C@@H]1c3cccc(OC)c3N(CCCn3c[n+](CC(=O)c4ccc5ccccc5c4)c4cc(C)c(C)cc43)C[C@@H]1C2`, the IC50 in test [1] turned out to be 1710 nM; in test [2], 4910 nM; in test [3], 1120 nM; in test [4], 1380 nM.

Turning to `COc1cccc2c1N(CCCn1c(C)[n+](Cc3ccc(C)cc3)c3ccccc31)C[C@@H]1Cc3ccccc3[C@H]21`, the IC50 worked out at 1800 nM in test [1], 4250 nM in test [2], 1470 nM in test [3] and 1660 nM in test [4].

Regarding `COc1cccc2c1N(C(=O)CCn1c(C)[n+](CC(=O)c3ccc4ccccc4c3)c3ccccc31)C[C@@H]1Cc3ccc(Br)cc3[C@H]21`, the IC50 in test [1] was determined as 1580 nM; in test [2] it was 2630 nM; in test [3], 1430 nM; in test [4], 1750 nM.

As for `COc1cccc2c1N(C(=O)CCn1c(C)nc3ccccc31)C[C@@H]1Cc3ccc(Br)cc3[C@H]21`, the IC50 in test [1], in test [2], in test [3] and in test [4] was above 20000 nM each time.

For `COc1cccc2c1N(CCCn1c(C)nc3ccccc31)C[C@@H]1Cc3ccc(Br)cc3[C@H]21`, the half-inhibitory concentration (IC50) in test [1], in test [2], in test [3] and in test [4] was above 20000 nM each time.

On to `COc1cc2c(cc1OC)[C@@H]1c3cccc(OC)c3N(CCCn3c[n+](Cc4ccc5ccccc5c4)c4cc(C)c(C)cc43)C[C@@H]1C2`, for which the IC50 in test [1] is 1820 nM; in test [2], 5830 nM; in test [3], 1490 nM; in test [4], 1620 nM.

As to `COc1ccc(C(=O)C[n+]2cn(CCC(=O)N3C[C@@H]4Cc5ccccc5[C@@H]4c4cccc(OC)c43)c3cc(C)c(C)cc32)cc1`, the IC50 in test [1] came to 3160 nM; in test [2], 7530 nM; in test [3] it was 2540 nM; in test [4], 800 nM.

Consider `COc1cc2c(cc1OC)[C@@H]1c3cccc(OC)c3N(CCCn3cnc4cc(C)c(C)cc43)C[C@@H]1C2`, for which the IC50 in test [1], in test [2], in test [3] and in test [4] was above 20000 nM in each case.

Consider `COc1cccc2c1N(C(=O)CCn1c[n+](CC(=O)c3ccc4ccccc4c3)c3cc(C)c(C)cc31)C[C@@H]1Cc3ccc(Br)cc3[C@H]21`, for which the IC50 in test [1] came out at 1000 nM; in test [2], 1110 nM; in test [3], 1220 nM; in test [4] it was 1830 nM.

On to `COc1cccc2c1N(CCCn1c[n+](Cc3ccc(C)cc3)c3cc(C)c(C)cc31)C[C@@H]1Cc3ccccc3[C@H]21`, for which the IC50 turned out to be 660 nM in test [1], 1510 nM in test [2], 670 nM in test [3] and 560 nM in test [4].

Consider `COc1cccc2c1N(C(=O)CCn1c[n+](Cc3ccc4ccccc4c3)c3cc(C)c(C)cc31)C[C@@H]1Cc3ccccc3[C@H]21`, for which the IC50 was 1030 nM in test [1], 2580 nM in test [2], 930 nM in test [3] and 970 nM in test [4].

Consider `COc1cccc2c1N(CCCn1c(C)[n+](CC(=O)c3ccc4ccccc4c3)c3ccccc31)C[C@@H]1Cc3ccccc3[C@H]21`, for which the IC50 in test [1] was 2010 nM; in test [2], 5320 nM; in test [3], 1360 nM; in test [4], 1800 nM.

On to `COc1cccc2c1N(C(=O)CCn1c(C)nc3ccccc31)C[C@@H]1Cc3ccccc3[C@H]21`, for which the IC50 in test [1], in test [2], in test [3] and in test [4] was above 20000 nM throughout.

On to `COc1cccc2c1N(C(=O)CCn1c(C)[n+](CC(=O)c3ccc4ccccc4c3)c3ccccc31)C[C@@H]1Cc3ccccc3[C@H]21`, for which the IC50 stood at 1510 nM in test [1], 4710 nM in test [2], 1460 nM in test [3] and 1440 nM in test [4].

In the case of `COc1cccc2c1N(CCCn1c[n+](Cc3ccc4ccccc4c3)c3cc(C)c(C)cc31)C[C@@H]1Cc3ccc(Br)cc3[C@H]21`, the IC50 in test [1] came to 2160 nM; in test [2], 5620 nM; in test [3], 840 nM; in test [4], 3920 nM.

With `COc1cccc2c1N(CCCn1c(C)[n+](Cc3ccc4ccccc4c3)c3ccccc31)C[C@@H]1Cc3ccc(Br)cc3[C@H]21`, the IC50 in test [1] worked out at 1080 nM; in test [2] it was 1890 nM; in test [3], 920 nM; in test [4], 1280 nM.

In the case of `COc1cccc2c1N(CCCn1c(C)nc3ccccc31)C[C@@H]1Cc3ccccc3[C@H]21`, the IC50 in test [1], in test [2], in test [3] and in test [4] was above 20000 nM in each case.

For the compound `COc1ccc(C(=O)C[n+]2cn(CCCN3C[C@@H]4Cc5cc(OC)c(OC)cc5[C@@H]4c4cccc(OC)c43)c3cc(C)c(C)cc32)cc1`, the IC50 amounted to 4500 nM in test [1], 8270 nM in test [2], 2140 nM in test [3] and 1800 nM in test [4].

As for `COc1cccc2c1N(CCCn1cnc3cc(C)c(C)cc31)C[C@@H]1Cc3ccc(Br)cc3[C@H]21`, the IC50 in test [1], in test [2], in test [3] and in test [4] was above 20000 nM each time.

Turning to `COc1cccc2c1N(C(=O)CCn1cnc3cc(C)c(C)cc31)C[C@@H]1Cc3ccccc3[C@H]21`, the IC50 in test [1], in test [2], in test [3] and in test [4] was above 20000 nM in each case.

For the compound `COc1cc2c(cc1OC)[C@@H]1c3cccc(OC)c3N(CCCn3c[n+](Cc4ccc(C)cc4)c4cc(C)c(C)cc43)C[C@@H]1C2`, the IC50 in test [1] turned out to be 1710 nM; in test [2], 4830 nM; in test [3], 2000 nM; in test [4], 2000 nM.

On to `COc1cccc2c1N(CCCn1c(C)[n+](Cc3ccc4ccccc4c3)c3ccccc31)C[C@@H]1Cc3ccccc3[C@H]21`, for which the concentration for half-maximal inhibition (IC50) in test [1] was determined as 2060 nM; in test [2], 5740 nM; in test [3], 1020 nM; in test [4], 2160 nM.

Regarding `COc1ccc(C(=O)C[n+]2c(C)n(CCC(=O)N3C[C@@H]4Cc5cc(OC)c(OC)cc5[C@@H]4c4cccc(OC)c43)c3ccccc32)cc1`, the IC50 in test [1] was above 20000 nM; in test [2] it was above 20000 nM; in test [3] it was above 20000 nM; in test [4] it was 15400 nM.

As to `COc1cccc2c1N(C(=O)CCn1c[n+](Cc3ccc4ccccc4c3)c3cc(C)c(C)cc31)C[C@@H]1Cc3ccc(Br)cc3[C@H]21`, the IC50 in test [1] is 1090 nM; in test [2], 1450 nM; in test [3] it was 1050 nM; in test [4], 1050 nM.

As usually defined, the IC50 is the concentration that inhibits the measured activity by half.
